Laboratory results published in PMC9321963 (Birth Defects Research, 2022).
“And” between values parts separate entries of the source, which are not always exact repeats. Equal values may be shown once.

What was measured:
[1] = Rat main embryofetal developmental toxicity study; format: in vivo; details: female, Sprague-Dawley, rat, in vivo, oral, maternal NOAEL, rat main EFD
Summary of the method: (§1)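 GLP main study following ICH S5(R2): 24 time-mated naïve Crl:CD SD females per group (plug day = GD0) given 2, 6 or 20 mg/kg/day orally once daily GD6–GD17. Vehicle was 20% w/w Kolliphor HS 15 / 50% w/w PEG 400 in water, with the compound suspended in it. Necropsy followed CO2 euthanasia on GD21. Maternal body weight, weight gain, food intake, pregnancy status, corpora lutea, postimplantation loss and live fetuses were recorded. Fetal weight, external, visceral and skeletal examinations were done.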

pregnant rats [2] = experiment: Rat main embryofetal developmental toxicity study; format: in vivo; details: for food consumption, % of control / maternal weight gain, % of control: GD6 to GD9
Summary of the method: as §1

[3] = biological target: All other off‐targets including kinases tested; experiment: In vitro off-target and kinase panels, all other targets; format: biochemical; details: read-out: IC50s, all other off‐targets including kinases tested, human
PI3Kγ = PI3Kγ (Homo sapiens, UniProt P48736); experiment: ADP-Glo Kinase Assay, PI3Kγ; format: biochemical
PI3Kγ, sequence (P48736 whole entry): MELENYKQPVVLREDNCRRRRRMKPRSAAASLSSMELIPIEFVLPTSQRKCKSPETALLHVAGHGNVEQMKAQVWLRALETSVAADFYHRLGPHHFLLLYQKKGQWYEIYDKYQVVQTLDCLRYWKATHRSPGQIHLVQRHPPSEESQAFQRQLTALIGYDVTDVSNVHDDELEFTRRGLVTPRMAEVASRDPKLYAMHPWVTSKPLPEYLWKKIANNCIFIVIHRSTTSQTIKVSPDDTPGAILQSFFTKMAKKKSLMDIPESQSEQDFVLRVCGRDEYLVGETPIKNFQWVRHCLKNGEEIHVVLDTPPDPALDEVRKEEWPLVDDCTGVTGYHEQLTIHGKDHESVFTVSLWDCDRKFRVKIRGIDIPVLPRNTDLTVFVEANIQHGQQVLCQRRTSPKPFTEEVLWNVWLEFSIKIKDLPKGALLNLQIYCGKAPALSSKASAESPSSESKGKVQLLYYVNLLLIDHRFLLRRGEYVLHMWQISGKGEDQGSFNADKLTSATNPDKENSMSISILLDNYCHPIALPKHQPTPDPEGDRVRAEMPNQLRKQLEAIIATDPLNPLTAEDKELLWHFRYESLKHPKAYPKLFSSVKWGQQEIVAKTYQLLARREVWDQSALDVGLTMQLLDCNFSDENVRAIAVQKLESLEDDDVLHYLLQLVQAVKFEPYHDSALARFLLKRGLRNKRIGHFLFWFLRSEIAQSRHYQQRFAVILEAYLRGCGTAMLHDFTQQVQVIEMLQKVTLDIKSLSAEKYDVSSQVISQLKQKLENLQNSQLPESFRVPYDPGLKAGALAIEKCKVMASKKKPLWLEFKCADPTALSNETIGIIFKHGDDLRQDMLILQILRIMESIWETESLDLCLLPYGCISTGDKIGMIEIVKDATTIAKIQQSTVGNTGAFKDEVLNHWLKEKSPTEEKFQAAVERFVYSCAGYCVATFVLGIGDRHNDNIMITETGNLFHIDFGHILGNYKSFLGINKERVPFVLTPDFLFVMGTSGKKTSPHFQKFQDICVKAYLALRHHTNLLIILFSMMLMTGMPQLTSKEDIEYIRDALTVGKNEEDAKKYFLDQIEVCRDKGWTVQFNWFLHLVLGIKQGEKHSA

TSF1 = TSF1 (Homo sapiens, UniProt O75716); experiment: ADP-Glo Kinase Assay, TSF1; format: biochemical
TSF1, sequence (O75716 whole entry): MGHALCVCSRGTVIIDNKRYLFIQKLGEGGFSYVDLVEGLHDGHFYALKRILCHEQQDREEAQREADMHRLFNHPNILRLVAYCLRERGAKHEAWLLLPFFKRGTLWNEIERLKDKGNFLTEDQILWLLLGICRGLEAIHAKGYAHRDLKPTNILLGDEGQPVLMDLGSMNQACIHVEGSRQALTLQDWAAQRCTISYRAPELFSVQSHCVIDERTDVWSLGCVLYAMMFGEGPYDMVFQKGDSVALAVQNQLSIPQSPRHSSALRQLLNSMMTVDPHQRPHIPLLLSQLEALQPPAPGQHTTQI

[4] = Rat investigative embryofetal developmental toxicity study; format: in vivo; details: female, Sprague-Dawley, rat, in vivo, oral
Summary of the method: (§2)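 Crl:OFA SD naïve time-mated females, 25 per group (plug day = GD0), under GLP and ICH S5(R2). Oral daily doses of 20, 40 or 60 mg/kg/day were given GD6–GD17; an extra 60 mg/kg/day group was dosed only GD8–GD11 (diaphragm formation). Suspension vehicle: 20% w/w Kolliphor HS 15 / 50% w/w PEG 400 in water. CO2 euthanasia and necropsy on GD21. Maternal endpoints were recorded, plus fetal weight, external and visceral exams.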

pregnant rats [5] = experiment: as above; format: in vivo; details: rat investigative EFD; for mean maternal body weight gain, % of controls: dosing and post dose periods
Summary of the method: as §2

[6] = rat main EFD, 2 mg/kg/day GD6-GD17
[7] = rat main EFD, 6 mg/kg/day GD6-GD17
[8] = rat main EFD, 20 mg/kg/day GD6-GD17
[9] = 60 mg/kg/day, only dosed GD8 to GD11

Structure (SMILES): CS(=O)(=O)c1ccc(-c2cnc(N)c(-c3ccc(C(F)(F)F)nc3)c2)cc1 [MMV390048]
- NOAEL [1]: 2 mg/kg/day
- Developmental safety margins (pregnant rats [2]; rat NOAEL of 6 mg/kg/day vs observed clinical PK data, human volunteers and patients): < 1
- Female with viable fetuses (pregnant rats [2]; [6]): 22/22
- Postimplantation loss (%) (pregnant rats [2]; [6]): 6.9%
- Edema, fetuses with malformation/total fetuses examined (pregnant rats [2]; [7]): 1/336
- Edema, litters with malformation/total litters examined (pregnant rats [2]; [7]): 1/23
- Female with viable fetuses (pregnant rats [2]; [7]): 23/23
- Postimplantation loss (%) (pregnant rats [2]; [7]): 3.5%
- food consumption, % of control (pregnant rats [2]; rat main EFD, 6 mg/kg/day): 8.9 % of control
- maternal weight gain, % of control (pregnant rats [2]; rat main EFD, 6 mg/kg/day): 20.2 % of control
- Female with viable fetuses (pregnant rats [2]; [8]): 22/22
- Hernias, fetuses with malformation/total fetuses examined (pregnant rats [2]; [8]): 1/154
- Hernias, litters with malformation/total litters examined (pregnant rats [2]; [8]): 1/22
- Postimplantation loss (%) (pregnant rats [2]; [8]): 2.9%
- food consumption, % of control (pregnant rats [2]; rat main EFD, 20 mg/kg/day): 11.5 % of control
- maternal weight gain, % of control (pregnant rats [2]; rat main EFD, 20 mg/kg/day): 41.1 % of control
- IC50 [3]: ≥ 20 µM
- IC50 (PI3Kγ): 4.3 µM
- IC50 (TSF1): 7.3 µM
- NOAEL [4]: 20 mg/kg/day
- NOAEL for developmental toxicity (pregnant rats [5]): not established
- Blood vessels AARS, fetuses with malformation/total fetuses examined (pregnant rats [5]; 20 mg/kg/day GD6-GD17): 2/280
- Blood vessels AARS, litters with malformation/total litters examined (pregnant rats [5]; 20 mg/kg/day GD6-GD17): 2/24
- Blood vessels ADA, fetuses with malformation/total fetuses examined (pregnant rats [5]; 20 mg/kg/day GD6-GD17): 4/280
- Blood vessels ADA, litters with malformation/total litters examined (pregnant rats [5]; 20 mg/kg/day GD6-GD17): 3/24
- Blood vessels IAA, fetuses with malformation/total fetuses examined (pregnant rats [5]; 20 mg/kg/day GD6-GD17): 2/280
- Blood vessels IAA, litters with malformation/total litters examined (pregnant rats [5]; 20 mg/kg/day GD6-GD17): 2/24
- Blood vessels NPT, fetuses with malformation/total fetuses examined (pregnant rats [5]; 20 mg/kg/day GD6-GD17): 1/280
- Blood vessels NPT, litters with malformation/total litters examined (pregnant rats [5]; 20 mg/kg/day GD6-GD17): 1/24
- Edema, fetuses with malformation/total fetuses examined (pregnant rats [5]; 20 mg/kg/day GD6-GD17): 1/280
- Edema, litters with malformation/total litters examined (pregnant rats [5]; 20 mg/kg/day GD6-GD17): 1/24
- Female with viable fetuses (pregnant rats [5]; 20 mg/kg/day GD6-GD17): 24/24
- Fetal BW % from CTL (pregnant rats [5]; 20 mg/kg/day GD6-GD17): −10%
- Heart VSD, fetuses with malformation/total fetuses examined (pregnant rats [5]; 20 mg/kg/day GD6-GD17): 1/280
- Heart VSD, litters with malformation/total litters examined (pregnant rats [5]; 20 mg/kg/day GD6-GD17): 1/24
- Hernias, fetuses with malformation/total fetuses examined (pregnant rats [5]; 20 mg/kg/day GD6-GD17): 35/280
- Hernias, litters with malformation/total litters examined (pregnant rats [5]; 20 mg/kg/day GD6-GD17): 16/24
- Postimplantation loss (%) (pregnant rats [5]; 20 mg/kg/day GD6-GD17): 9.6%
- females with no viable fetuses, number (pregnant rats [5]; 40 mg/kg/day): 6 females
- Blood vessels AARS, fetuses with malformation/total fetuses examined (pregnant rats [5]; 40 mg/kg/day GD6-GD17): 8/97
- Blood vessels AARS, litters with malformation/total litters examined (pregnant rats [5]; 40 mg/kg/day GD6-GD17): 8/16
- Blood vessels ADA, fetuses with malformation/total fetuses examined (pregnant rats [5]; 40 mg/kg/day GD6-GD17): 9/97
- Blood vessels ADA, litters with malformation/total litters examined (pregnant rats [5]; 40 mg/kg/day GD6-GD17): 7/16
- Blood vessels IAA, fetuses with malformation/total fetuses examined (pregnant rats [5]; 40 mg/kg/day GD6-GD17): 4/97
- Blood vessels IAA, litters with malformation/total litters examined (pregnant rats [5]; 40 mg/kg/day GD6-GD17): 4/16
- Blood vessels NPT, fetuses with malformation/total fetuses examined (pregnant rats [5]; 40 mg/kg/day GD6-GD17): 9/97
- Blood vessels NPT, litters with malformation/total litters examined (pregnant rats [5]; 40 mg/kg/day GD6-GD17): 6/16
- Edema, fetuses with malformation/total fetuses examined (pregnant rats [5]; 40 mg/kg/day GD6-GD17): 1/97
- Edema, litters with malformation/total litters examined (pregnant rats [5]; 40 mg/kg/day GD6-GD17): 1/16
- Female with viable fetuses (pregnant rats [5]; 40 mg/kg/day GD6-GD17): 16/22
- Fetal BW % from CTL (pregnant rats [5]; 40 mg/kg/day GD6-GD17): −24%
- Heart Thick VW, fetuses with malformation/total fetuses examined (pregnant rats [5]; 40 mg/kg/day GD6-GD17): 1/97
- Heart Thick VW, litters with malformation/total litters examined (pregnant rats [5]; 40 mg/kg/day GD6-GD17): 1/16
- Heart VSD, fetuses with malformation/total fetuses examined (pregnant rats [5]; 40 mg/kg/day GD6-GD17): 21/97
- Heart VSD, litters with malformation/total litters examined (pregnant rats [5]; 40 mg/kg/day GD6-GD17): 8/16
- Hernias, fetuses with malformation/total fetuses examined (pregnant rats [5]; 40 mg/kg/day GD6-GD17): 63/97
- Hernias, litters with malformation/total litters examined (pregnant rats [5]; 40 mg/kg/day GD6-GD17): 15/16
- Postimplantation loss (%) (pregnant rats [5]; 40 mg/kg/day GD6-GD17): 66.45%
- mean maternal body weight gain, % of controls (pregnant rats [5]; 40 mg/kg/day): 41 % of controls
- females with no viable fetuses, number (pregnant rats [5]; 60 mg/kg/day): 11 females
- mean maternal body weight gain, % of controls (pregnant rats [5]; 60 mg/kg/day): 49 % of controls
- Blood vessels AARS, fetuses with malformation/total fetuses examined (pregnant rats [5]; [9]): 12/65
- Blood vessels AARS, litters with malformation/total litters examined (pregnant rats [5]; [9]): 12/14
- Blood vessels ADA, fetuses with malformation/total fetuses examined (pregnant rats [5]; [9]): 10/65
- Blood vessels ADA, litters with malformation/total litters examined (pregnant rats [5]; [9]): 6/14
- Blood vessels IAA, fetuses with malformation/total fetuses examined (pregnant rats [5]; [9]): 1/65
- Blood vessels IAA, litters with malformation/total litters examined (pregnant rats [5]; [9]): 1/14
- Blood vessels NPT, fetuses with malformation/total fetuses examined (pregnant rats [5]; [9]): 10/65
- Blood vessels NPT, litters with malformation/total litters examined (pregnant rats [5]; [9]): 6/14
- Edema, fetuses with malformation/total fetuses examined (pregnant rats [5]; [9]): 2/65
- Edema, litters with malformation/total litters examined (pregnant rats [5]; [9]): 1/14
- Female with viable fetuses (pregnant rats [5]; [9]): 14/25
- Fetal BW % from CTL (pregnant rats [5]; [9]): −26%
- Heart Thick VW, fetuses with malformation/total fetuses examined (pregnant rats [5]; [9]): 3/65
- Heart Thick VW, litters with malformation/total litters examined (pregnant rats [5]; [9]): 3/14
- Hernias, fetuses with malformation/total fetuses examined (pregnant rats [5]; [9]): 31/65
- Hernias, litters with malformation/total litters examined (pregnant rats [5]; [9]): 11/14
- Postimplantation loss (%) (pregnant rats [5]; [9]): 79.22% and 79.2%
